Calls of active or inactive are those of the source. The calls are words filed in the database; no cut-off is given here.
Experiments:
Stomach [1] = experiment: Inhibition of electrical field stimulation-induced neurogenic contractions in New Zealand white rabbit gastric fundus smooth muscle; format: functional
Stomach [2] = experiment: Inhibition of neostigmine-induced neurogenic contractions in New Zealand white rabbit gastric fundus smooth muscle; format: functional, tissue-based; settings: Oryctolagus cuniculus
Summary of the method: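 Longitudinal gastric fundus strips (about 15–20 mm × 2 mm) from New Zealand white rabbits (2.5–3 kg), taken after i.v. pentobarbital. Strips were held in Krebs–Henseleit organ baths at 1 g basal tension and equilibrated 60 min. Contractions were evoked by electrical field stimulation through platinum electrodes (1 ms pulses, 60 V, 8 Hz) with neostigmine 10^-6 M. Compounds were dissolved in DMSO.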

Stomach [3] = experiment: Myorelaxant activity against noradrenaline-induced contractions in New Zealand white rabbit gastric fundus smooth muscle; format: functional, Oryctolagus cuniculus
Summary of the method: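 Longitudinal fundus strips (15-20 mm x 2 mm) were equilibrated 60 min at 1 g basal tension in Krebs-Henseleit solution, with the solution changed every 15 min. L-NAME 10^-4 M and indomethacin 10^-5 M were added 20 min before precontraction. Strips were precontracted with noradrenaline 10^-5 M. Compounds in DMSO were added cumulatively, each step after a plateau. pD2 and Em (at 3 x 10^-4 M) are mean ± S.E., n = 6.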

Stomach [4] = experiment: Myorelaxant activity against noradrenaline-induced contractions in New Zealand white rabbit gastric fundus smooth muscle in presence of glibenclamide; format: functional, tissue-based; settings: Oryctolagus cuniculus
Stomach [5] = experiment: Reversal of inhibition of electrical field stimulation-induced neurogenic contractions in New Zealand white rabbit gastric fundus smooth muscle in presence of glibenclamide; format: functional, Oryctolagus cuniculus

SMILES	Activity (Stomach [1]; Oryctolagus cuniculus)	Activity (Stomach [2])	pD2 (Stomach [1])	Emax (Stomach [1]; Oryctolagus cuniculus, Stomach) [%]	pD2 (Stomach [3])	Emax (Stomach [3]; Oryctolagus cuniculus, Stomach) [%]	Activity (Stomach [4])	inhibition (INH) (Stomach [5]) [%]
CN1[C@@H]2CC[C@H]1CC(OC(=O)[C@H](CO)c1ccccc1)C2 (some centres undefined)	Active	Active						
NC1=N[C@H](O)[C@H]2[C@H]3O[C@]4(O)O[C@@H]([C@@H](O)[C@@]2(N1)[C@@H]4O)[C@]3(O)CO	Active							
CC(N/C(=N\C#N)Nc1ccncc1)C(C)(C)C (centres undefined) [PINACIDIL ANHYDROUS]			7.49	76.3	5.03	71.2	Active	32.18

— ChEMBL document CHEMBL1149791, “Evaluation of myorelaxant activity of 7-substituted hexahydroquinoline derivatives in isolated rabbit gastric fundus” (2008)
